In ChEMBL document CHEMBL2440028, “Identification of 1-[4-Benzyloxyphenyl)-but-3-enyl]-1H-azoles as New Class of Antitubercular and Antimicrobial Agents” (ACS Med Chem Lett, 2013):
Values after ≈ are worked out from the molar mass of the structure shown.

Columns and labels:
[1] = Selectivity index, ratio of CC50 for African green monkey Vero cells to MIC for Mycobacterium tuberculosis H37Rv; format: functional
[2] = Cytotoxicity against African green monkey Vero cells after 24 hrs by MTS assay; format: cell-based; conditions: chlorocebus sabaeus
[3] = test system: Mycobacterium tuberculosis; assay: Antitubercular activity against Mycobacterium tuberculosis H37Rv assessed as growth inhibition after […] by agar microdilution method; format: functional
[4] = Mean residence time in Sprague-Dawley rat at 10 mg/kg, po; format: ADME, organism-based; parameters: dose 10 mg/kg, route oral; conditions: in vivo
Procedure, shortened: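 Male Sprague-Dawley rats were given a single oral dose of 10 mg/kg. Serum concentration-time profiles were followed, and pharmacokinetic parameters, including mean residence time and clearance, were derived from them.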

Aspergillus fumigatus = assay: Antifungal activity against Aspergillus fumigatus isolated from patient assessed as growth inhibition after 72 to 96 hrs by microbroth dilution method; format: functional
Procedure, shortened: (§1)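 Broth microdilution susceptibility testing following NCCLS guidelines (reference standard M27-A for yeasts), run against a panel of bacterial and fungal strains.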

Staphylococcus aureus = assay: Antibacterial activity against Staphylococcus aureus ATCC 25923 assessed as growth inhibition after 24 hrs by microbroth dilution method; format: functional; conditions: ATCC 25923, 24 h; procedure, shortened: as §1
Cryptococcus neoformans = assay: Antifungal activity against Cryptococcus neoformans CDRI isolate assessed as growth inhibition after 24 to 48 hrs by microbroth dilution method; format: functional; procedure, shortened: as §1
Pseudomonas aeruginosa = assay: Antibacterial activity against Pseudomonas aeruginosa ATCC BAA427 assessed as growth inhibition after 24 hrs by microbroth dilution method; format: functional; conditions: ATCC BAA427, 24 h; procedure, shortened: as §1
Sporothrix schenckii = assay: Antifungal activity against Sporothrix schenckii isolated from patient assessed as growth inhibition after 72 to 96 hrs by microbroth dilution method; format: functional; procedure, shortened: as §1
Escherichia coli = assay: Antibacterial activity against Escherichia coli ATCC 9637 assessed as growth inhibition after 24 hrs by microbroth dilution method; format: functional; conditions: W; procedure, shortened: as §1
Candida parapsilosis = assay: Antifungal activity against Candida parapsilosis ATCC 22019 assessed as growth inhibition after 24 to 48 hrs by microbroth dilution method; format: functional; conditions: Lodderomyces parapsilosis; procedure, shortened: as §1
Klebsiella pneumoniae = assay: Antibacterial activity against Klebsiella pneumoniae ATCC 27736 assessed as growth inhibition after 24 hrs by microbroth dilution method; format: functional; conditions: ATCC 27736, 24 h; procedure, shortened: as §1
[5] = test system: Trichophyton mentagrophytes; assay: Antifungal activity against Trichophyton mentagrophytes isolated from patient assessed as growth inhibition after 72 to 96 hrs by microbroth dilution method; format: functional; procedure, shortened: as §1
Candida albicans = assay: Antifungal activity against Candida albicans isolated from patient assessed as growth inhibition after 24 to 48 hrs by microbroth dilution method; format: functional; procedure, shortened: as §1

With `OC(c1ccc(OCc2ccc(OCCN3CCCCC3)cc2)cc1)C1CC1` (stereo not given) the “Selectivity Index” value [1] was greater than 10, the CC50 at 24 h [2] was greater than 50 µg/mL and the MIC [3] was 3.12 µg/mL (≈ 8.18 µM).

With `ClCC/C=C/c1ccc(OCc2ccc(OCCN3CCCCC3)cc2)cc1` the MIC [3] was 4.46 µg/mL (≈ 11.2 µM).

Work on `C(=C\c1ccc(OCc2ccccc2)cc1)/CCn1cncn1` yielded an MIC [3] greater than 25 µg/mL.

With `C(=C\c1ccc(OCc2ccccc2)cc1)/CCSc1nc2ccccc2s1` the MRT [4] was 6.02 h.

In the case of `C(=C\c1ccc(OCc2ccccc2)cc1)/CCSc1nc2ccccc2[nH]1`, the MIC [3] is reported as greater than 25 µg/mL.

Work on `CCCCSc1nc2ccccc2n1CC/C=C/c1ccc(OCc2ccccc2)cc1` yielded an MIC [3] greater than 12.5 µg/mL.

`Clc1ccc(COc2ccc(/C=C/CCn3cnc4ccccc43)cc2)cc1` showed an MIC [3] of 6.25 µg/mL (≈ 16.1 µM).

`Clc1ccc(COc2ccc(/C=C/CCn3nnc4ccccc43)cc2)cc1` gave an MIC [3] greater than 12.5 µg/mL.

Compound `Brc1ccc(COc2ccc(/C=C/CCn3cncn3)cc2)cc1` has an MIC [3] of 4.78 µg/mL (≈ 12.4 µM).

`Cc1cnn(CC/C=C/c2ccc(OCc3ccc(Br)cc3)cc2)c1` gave an MRT [4] of 7.17 h.

With `O=[N+]([O-])c1cn(CC/C=C/c2ccc(OCc3ccc(F)cc3)cc2)cn1` the MIC [3] was 50 µg/mL (≈ 136 µM).

In the case of `COc1ccc(COc2ccc(/C=C/CCSc3nc4ccccc4[nH]3)cc2)cc1`, the MIC [3] is reported as greater than 12.5 µg/mL.

For `c1ccc2c(c1)ncn2C(c1ccc(OCc2ccc(OCCN3CCCCC3)cc2)cc1)C1CC1` (stereo not given), the MIC [3] was 12.5 µg/mL (≈ 26 µM).

With `c1cc(OCCN2CCCCC2)ccc1COc1ccc(C(Nn2cnnc2)C2CC2)cc1` (stereo not given) the MIC [3] was 50 µg/mL (≈ 112 µM).

Compound `c1ccc2sc(NC(c3ccc(OCc4ccc(OCCN5CCCCC5)cc4)cc3)C3CC3)nc2c1` (stereo not given) has an MIC [3] of 12.5 µg/mL (≈ 24.3 µM).

For `c1ccc2sc(SC(c3ccc(OCc4ccc(OCCN5CCCCC5)cc4)cc3)C3CC3)nc2c1` (stereo not given), the MIC (Aspergillus fumigatus) was 25 µg/mL (≈ 47.1 µM), the “Selectivity Index” value [1] was 32.2 and the MIC (Staphylococcus aureus) was 12.5 µg/mL (≈ 23.6 µM). It also gave an MIC (Cryptococcus neoformans) of 50 µg/mL (≈ 94.2 µM), an MIC (Pseudomonas aeruginosa) greater than 50 µg/mL and a CC50 at 24 h [2] of 100 µg/mL (≈ 188 µM). For the same compound, the MIC (Sporothrix schenckii) was 12.5 µg/mL (≈ 23.6 µM), the MIC (Escherichia coli) was greater than 50 µg/mL and the MIC (Candida parapsilosis) was greater than 50 µg/mL. It also gave an MIC (Klebsiella pneumoniae) greater than 50 µg/mL, an MIC [3] of 3.12 µg/mL (≈ 5.88 µM) and an MIC [5] of 6.25 µg/mL (≈ 11.8 µM). The MIC (Candida albicans) was 6.25 µg/mL (≈ 11.8 µM).

For `c1ccc2[nH]c(SC(c3ccc(OCc4ccc(OCCN5CCCCC5)cc4)cc3)C3CC3)nc2c1` (stereo not given), the MIC [3] was greater than 50 µg/mL.

With `Fc1ccc2nc(NC(c3ccc(OCc4ccc(OCCN5CCCCC5)cc4)cc3)C3CC3)sc2c1` (stereo not given) the “Selectivity Index” value [1] was 0.78, the CC50 at 24 h [2] was 4.93 µg/mL (≈ 9.27 µM) and the MIC [3] was 6.25 µg/mL (≈ 11.8 µM).

For `c1ccc2oc(NC(c3ccc(OCc4ccc(OCCN5CCCCC5)cc4)cc3)C3CC3)nc2c1` (stereo not given), the MIC (Aspergillus fumigatus) was greater than 50 µg/mL, the “Selectivity Index” value [1] was 1.87 and the MIC (Staphylococcus aureus) was 25 µg/mL (≈ 50.2 µM). For the same compound, the MIC (Cryptococcus neoformans) was 50 µg/mL (≈ 100 µM), the MIC (Pseudomonas aeruginosa) was greater than 50 µg/mL and the CC50 at 24 h [2] was 11.7 µg/mL (≈ 23.5 µM). The MIC (Sporothrix schenckii) was 25 µg/mL (≈ 50.2 µM), the MIC (Escherichia coli) was greater than 50 µg/mL and the MIC (Candida parapsilosis) was 50 µg/mL (≈ 100 µM). The MIC (Klebsiella pneumoniae) was greater than 50 µg/mL, the MIC [3] was 6.25 µg/mL (≈ 12.6 µM) and the MIC [5] was 12.5 µg/mL (≈ 25.1 µM). It also gave an MIC (Candida albicans) of 12.5 µg/mL (≈ 25.1 µM).

With `c1ccc(COc2ccc(C(C3CC3)n3cnc4ccccc43)cc2)cc1` (stereo not given) the MIC [3] was 12.5 µg/mL (≈ 35.3 µM).

For `c1ccc(COc2ccc(C(C3CC3)n3ccnc3)cc2)cc1` (stereo not given), the MIC [3] was 12.5 µg/mL (≈ 41.1 µM).

Work on `c1ccc(COc2ccc(C(C3CC3)n3cncn3)cc2)cc1` (stereo not given) yielded an MIC [3] greater than 12.5 µg/mL.

Work on `c1ccc(COc2ccc(C(Nn3cnnc3)C3CC3)cc2)cc1` (stereo not given) yielded an MIC [3] greater than 12.5 µg/mL.

Work on `c1ccc(COc2ccc(C(Nc3nc4ccccc4s3)C3CC3)cc2)cc1` (stereo not given) yielded an MRT [4] of 7.9 h.

Compound `O=[N+]([O-])c1cnc(NC(c2ccc(OCc3ccccc3)cc2)C2CC2)s1` (stereo not given) has an MIC [3] greater than 25 µg/mL.

Compound `Cc1cnn(C(c2ccc(OCc3ccccc3Cl)cc2)C2CC2)c1` (stereo not given) has an MIC [3] of 12.5 µg/mL (≈ 35.4 µM).

In the case of `Clc1ccc(COc2ccc(C(C3CC3)n3cncn3)cc2)cc1` (stereo not given), the MIC [3] is reported as 12.5 µg/mL (≈ 36.8 µM).

In the case of `Brc1ccc(COc2ccc(C(C3CC3)n3cncn3)cc2)cc1` (stereo not given), the MIC [3] is reported as 25 µg/mL (≈ 65.1 µM).

For `Cc1cnn(C(c2ccc(OCc3ccc(Br)cc3)cc2)C2CC2)c1` (stereo not given), the MIC [3] was greater than 50 µg/mL.

`O=[N+]([O-])c1cn(C(c2ccc(OCc3ccc(F)cc3)cc2)C2CC2)cn1` (stereo not given) showed an MIC [3] of 12.5 µg/mL (≈ 34 µM).

In the case of `COc1ccc(COc2ccc(C(C3CC3)n3cnc4ccccc43)cc2)cc1` (stereo not given), the MIC [3] is reported as greater than 12.5 µg/mL.

`COc1ccc(COc2ccc(C(C3CC3)n3ccnc3)cc2)cc1` (stereo not given) showed an MIC (Aspergillus fumigatus) of 6.25 µg/mL (≈ 18.7 µM), an MIC (Staphylococcus aureus) of 25 µg/mL (≈ 74.8 µM) and an MIC (Cryptococcus neoformans) of 50 µg/mL (≈ 150 µM). It also gave an MIC (Pseudomonas aeruginosa) of 50 µg/mL (≈ 150 µM), an MIC (Sporothrix schenckii) of 3.12 µg/mL (≈ 9.33 µM) and an MIC (Escherichia coli) greater than 50 µg/mL. It also gave an MIC (Candida parapsilosis) of 50 µg/mL (≈ 150 µM), an MIC (Klebsiella pneumoniae) of 25 µg/mL (≈ 74.8 µM) and an MIC [3] of 12.5 µg/mL (≈ 37.4 µM). The MIC [5] was 3.12 µg/mL (≈ 9.33 µM) and the MIC (Candida albicans) was 25 µg/mL (≈ 74.8 µM).

For `C(=C\c1ccc(OCc2ccccc2)cc1)/CCn1cnc2ccccc21`, the MRT [4] was 3.22 h.

With `CC1(C)S[C@@H]2[C@H](NC(=O)[C@H](N)c3ccccc3)C(=O)N2[C@H]1C(=O)O` [AMPICILLIN] the MIC (Staphylococcus aureus) was 0.04 µg/mL (≈ 0.114 µM), the MIC (Pseudomonas aeruginosa) was greater than 50 µg/mL and the MIC (Escherichia coli) was 3.12 µg/mL (≈ 8.93 µM). For the same compound, the MIC (Klebsiella pneumoniae) was 50 µg/mL (≈ 143 µM).

In the case of `Clc1ccccc1C(c1ccccc1)(c1ccccc1)n1ccnc1` [CLOTRIMAZOLE], the MIC (Aspergillus fumigatus) is reported as 8 µg/mL (≈ 23.2 µM), the MIC (Cryptococcus neoformans) is reported as 0.25 µg/mL (≈ 0.725 µM) and the MIC (Sporothrix schenckii) is reported as 4 µg/mL (≈ 11.6 µM). It also gave an MIC (Candida parapsilosis) of 1 µg/mL (≈ 2.9 µM), an MIC [5] of 2 µg/mL (≈ 5.8 µM) and an MIC (Candida albicans) of 0.25 µg/mL (≈ 0.725 µM).

With `CC[C@@H](CO)NCCN[C@@H](CC)CO` [ETHAMBUTOL] the MIC [3] was 2 µg/mL (≈ 9.79 µM).

Compound `OC(Cn1cncn1)(Cn1cncn1)c1ccc(F)cc1F` [FLUCONAZOLE] has an MIC (Aspergillus fumigatus) greater than 32 µg/mL, an MIC (Cryptococcus neoformans) of 2 µg/mL (≈ 6.53 µM) and an MIC (Sporothrix schenckii) of 4 µg/mL (≈ 13.1 µM). It also gave an MIC (Candida parapsilosis) of 0.5 µg/mL (≈ 1.63 µM), an MIC [3] of 2.83 µg/mL (≈ 9.22 µM) and an MIC [5] of 16 µg/mL (≈ 52.2 µM). For the same compound, the MIC (Candida albicans) was 1 µg/mL (≈ 3.27 µM).

For `NNC(=O)c1ccncc1` [ISONIAZID], the MIC [3] was 0.025 µg/mL (≈ 0.182 µM).
